Measured values pooled from the literature.
Protocols differ between the studies behind these lines.
Cell line: HeLa
Effect on: cell growth or viability

Compound	assay	conditions	IC50
CC1(C)SC2C(NC(=O)C(NC(=O)C3=C(O)C(Cc4ccc(F)cc4)NC3=O)c3ccccc3)C(=O)N2C1C(=O)O (stereo not drawn)	ATP luminescence	48 h	123 µg/mL
COc1cc(C)cc2oc(-c3ccc(C(F)(F)F)cc3)cc(=O)c12	MTT	48 h	> 100 µM
C#CCOc1cc(C(=O)Nc2cc(OCCCN)c3ccccc3n2)nc(C(=O)Nc2cc(OCCCN)c3ccccc3n2)c1	ATP luminescence	72 h	3.6 µM
COc1cc(C)cc2oc(-c3ccc(Br)cc3)cc(=O)c12	MTT	48 h	> 100 µM
CCOC(=O)C#CC#CC(=O)OCC	MTT	24 h	13.2 µg/mL
COc1cccc2c1C(=O)c1c(O)c3c(c(O)c1C2=O)C[C@@](O)(C(=O)CO)C[C@@H]3O[C@H]1C[C@H](N)[C@H](O)[C@H](C)O1	MTT	72 h	3.62 µM
NCCCOc1cc(NC(=O)c2cc(OCCN)cc(C(=O)Nc3cc(OCCCN)c4ccccc4n3)n2)nc2ccccc12	ATP luminescence	72 h	13.7 µM
CC1(C)S[C@@H]2[C@H](NC(=O)C(C(=O)O)c3ccccc3)C(=O)N2[C@H]1C(=O)O (stereo partly drawn)	ATP luminescence	48 h	76.2 µg/mL
COc1cc(C)cc2oc(-c3cccc(Br)c3)cc(=O)c12	MTT	48 h	32.9 µM
COc1cccc(Oc2ccccc2NC(=O)CNC(=O)c2c(C)cc(C)cc2C)c1			6.5 µM
C(C#CCC1CCCCC1)#CCC1CCCCC1	MTT	24 h	117 µg/mL
C#CCOc1ccc(C(=O)c2cccc(NC(=O)CCc3cccc4c3B(O)OC4)c2)cc1	ATP luminescence	72 h	1.33 µM
CCCC(O)C#CC#CC(O)CCC (stereo not drawn)	MTT	24 h	19.3 µg/mL
O=C(Nc1cc(OCCN2CCCC2)c2ccccc2n1)c1cc(OCCN2CCCC2)cc(C(=O)Nc2cc(OCCN3CCCC3)c3ccccc3n2)n1	ATP luminescence	72 h	2.3 µM
COc1cc(OC)c2c(=O)cc(-c3ccc(N(C)C)cc3)oc2c1	MTT	48 h	55.7 µM
C(C#Cc1ccccc1)#Cc1ccccc1	MTT	24 h	3.77 µg/mL
COc1ccc(-c2cc(=O)c3c(OC)cc(OC)cc3o2)cc1	MTT	48 h	33 µM
COC(=O)CN=c1scc(-c2ccccc2)n1-c1ccccc1[N+](=O)[O-]	MTT		6.02 µM
COc1cc(C)cc2oc(-c3ccc(N(C)C)cc3)cc(=O)c12	MTT	48 h	24.2 µM
Cc1c(O)c(=O)ccn1CCO	MTT	72 h	≥ 100 µM
NCCOc1cc(C(=O)Nc2cc(OCCN)c3ccccc3n2)nc(C(=O)Nc2cc(OCCN)c3ccccc3n2)c1	ATP luminescence	72 h	2.5 µM
CC1(C)CC[C@]2(C(=O)O)CC[C@]3(C)C(=CC[C@@H]4[C@@]5(C)CC[C@H](O)C(C)(C)[C@@H]5CC[C@]43C)[C@@H]2C1	MTT	48 h	34.8 µM
COc1ccc(C(=O)O[C@@H]2CN3Cc4c(cc5c(c4OC)OCO5)[C@@]24C=C[C@H](OC)C[C@@H]34)cc1OC	WST-1	48 h	4.8 µM

Compound	assay	conditions	IC50
CC(=O)c1ccc(-c2cccc(NC(=O)CCc3cccc4c3B(O)OC4)c2)cc1	ATP luminescence	72 h	0.858 µM
CC1(C)SC2C(NC(=O)C(NC(=O)C3=C(O)C(Cc4ccc(O)cc4)NC3=O)c3ccccc3)C(=O)N2C1C(=O)O (stereo not drawn)	ATP luminescence	48 h	93.5 µg/mL
COc1cc(OC)c2c(=O)cc(-c3ccc(Br)cc3)oc2c1-c1c(OC)cc(OC)c2c(=O)cc(-c3ccc(Br)cc3)oc12	MTT	48 h	96.1 µM
CC1(C)SC2C(NC(=O)C(NC(=O)C3=C(O)C4CCCN4C3=O)c3ccccc3)C(=O)N2C1C(=O)O (stereo not drawn)	ATP luminescence	48 h	52.1 µg/mL
CC(=O)O[C@H](C)C(=O)CCCCC[C@@H]1NC(=O)[C@H]2CCCN2C(=O)[C@H](Cc2ccccc2)NC(=O)C(C)(C)NC1=O	XTT		0.119 µM
Brc1ccc(C#CC#Cc2ccc(Br)cc2)cc1	MTT	24 h	16.3 µg/mL
COc1cc(OC)cc(C(=O)c2cc3c(-c4ccccc4)c(O)ccc3o2)c1			15 µM
COc1cc(C)c(-c2c(C)cc(OC)c3c(=O)cc(-c4ccccc4Br)oc23)c2oc(-c3ccccc3Br)cc(=O)c12	MTT	48 h	18.5 µM
COc1ccnc(-c2cc(OC)ccn2)c1	MTT	48 h	> 50 µM
O=C(Cn1ccnc1[N+](=O)[O-])NCc1ccccc1			> 380 µM
NCCCOc1cc(NC(=O)c2cccc(C(=O)Nc3cc(OCCCN)c4ccccc4n3)n2)nc2ccccc12	ATP luminescence	72 h	1.4 µM
COc1nc(OCc2cccc(-c3ccccc3)c2C)ccc1CNCCNC(C)=O	MTT		3.6 µM
COC(=O)CN=c1scc(-c2ccccc2)n1-c1ccc(OC)cc1	MTT	72 h	6.75 µM
CC(C)(C)Oc1ccc(CC2NC(=O)C(C(=O)NC(C(=O)NC3C(=O)N4C3SC(C)(C)C4C(=O)O)c3ccccc3)=C2O)cc1 (stereo not drawn)	ATP luminescence	48 h	59.3 µg/mL
COc1ccc(C(=O)c2cc3c(-c4ccccc4)c(OC)ccc3o2)cc1			1.3 µM
CCN1CCN(C(=O)N[C@@H](C(=O)N[C@@H]2C(=O)N3[C@@H]2SC(C)(C)[C@@H]3C(=O)O)c2ccccc2)C(=O)C1=O	ATP luminescence	48 h	68.2 µg/mL
CN(C)CCCOc1cc(NC(=O)c2cc(Cl)cc(C(=O)Nc3cc(OCCCN(C)C)c4ccccc4n3)n2)nc2ccccc12	ATP luminescence	72 h	1.6 µM
C[C@H](O)C(=O)CCCCCCC(=O)Nc1cccc(-c2cn(-c3ccccc3)nn2)c1	XTT		115 µM
Oc1c(I)cc(Cl)c2cccnc12	MTT	48 h	70.2 µM
Cc1c(O)c(=O)ccn1-c1cccc(C(=O)O)c1	MTT	72 h	600 µM
COc1ccc(C(=O)c2cc3c(-c4ccccc4)c(O)ccc3o2)cc1			0.51 µM
Oc1c(I)cc(I)c2cccnc12	MTT	48 h	> 100 µM
